# PTK2B oligo ant: antagonists of human Pyk2 oligomerization; Q14289; Q293 cells, Pyk2 FERM NanoBiT luminescence; hits give low values; z-score (the deposit names both 25 µM and 10 µM); 0.83% of 99,000 active;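 active means Z-score of -3 or lower, scaled per plate to the spread of control and sample wells; inactive means z-score above -3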;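 further: negative z-score means lost luminescence so less FERM oligomerization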
# Target sequence (Q14289 whole entry, looked up): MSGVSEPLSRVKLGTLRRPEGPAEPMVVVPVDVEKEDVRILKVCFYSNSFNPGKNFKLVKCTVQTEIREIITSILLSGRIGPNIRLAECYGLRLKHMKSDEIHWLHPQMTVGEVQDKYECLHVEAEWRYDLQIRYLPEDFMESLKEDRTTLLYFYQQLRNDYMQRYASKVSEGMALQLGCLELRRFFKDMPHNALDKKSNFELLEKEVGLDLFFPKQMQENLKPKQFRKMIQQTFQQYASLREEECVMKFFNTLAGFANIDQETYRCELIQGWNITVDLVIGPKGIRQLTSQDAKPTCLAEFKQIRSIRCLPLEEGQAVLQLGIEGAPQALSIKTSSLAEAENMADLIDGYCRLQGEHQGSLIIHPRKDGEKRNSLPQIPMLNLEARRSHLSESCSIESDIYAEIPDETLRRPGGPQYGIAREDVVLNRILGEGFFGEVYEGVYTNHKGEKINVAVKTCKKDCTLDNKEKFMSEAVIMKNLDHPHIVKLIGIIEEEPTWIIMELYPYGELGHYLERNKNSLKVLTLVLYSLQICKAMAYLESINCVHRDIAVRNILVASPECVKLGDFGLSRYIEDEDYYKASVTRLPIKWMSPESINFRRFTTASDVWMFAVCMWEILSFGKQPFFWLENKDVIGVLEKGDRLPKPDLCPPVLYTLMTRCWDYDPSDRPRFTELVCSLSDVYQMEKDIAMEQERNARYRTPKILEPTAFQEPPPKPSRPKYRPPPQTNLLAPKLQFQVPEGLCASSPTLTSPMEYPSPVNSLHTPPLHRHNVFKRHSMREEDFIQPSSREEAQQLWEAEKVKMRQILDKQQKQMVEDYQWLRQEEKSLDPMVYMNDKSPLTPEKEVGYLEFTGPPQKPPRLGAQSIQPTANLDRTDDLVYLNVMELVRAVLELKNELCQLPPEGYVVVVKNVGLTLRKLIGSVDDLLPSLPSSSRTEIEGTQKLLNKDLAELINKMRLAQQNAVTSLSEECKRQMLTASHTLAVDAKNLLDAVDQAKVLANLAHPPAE
# bCat KO growth: beta-catenin-lacking colon tumor cell growth suppression. 1.5% of 140,000 active. viability, % at 10 µM. HCT116 beta-catenin knockout viability, CellTiter-Glo, 60 h; hits give low values;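 active means viability at or under a set limit, the compound median less 4 SD, cut at about 6% in these data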;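 further: 0% = Hyamine 1622 control at 20 µM and 100% = untreated cell control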
# H69AR inhibit: blocks growth of human H69AR lung tumor cells | viability, % at 10 µM | 6% of 85,000 active | AID 598 | H69AR lung tumor viability, ATP luminescence, 72 h; hits give low values;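 active means viability at or below 40%; inactive means viability above 40%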;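 further: multidrug resistant small cell line overexpressing MRP-1 efflux transporter; 100% = mean luminescence of untreated control wells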
# Fibroblast inh: blocks proliferation of human lung fibroblasts | LL 47 human lung fibroblast viability, ATP luminescence; hits give low values | 1.1% of 85,000 active | viability, % at 10 µM;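 active means viability at or below 50% in the single dose screen; inactive means viability above 50%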;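 further: compound exposure lasted 72 h before the ATP readout; 100% = median luminescence of untreated cell-only wells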
#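 Material: human lung fibroblast line LL 47, low passage; Evaluation: viability percentage against median untreated-cell control; Buffer or medium: 15% FBS in IMEM; Incubation: 72 h compound exposure at 37 °C after overnight plating; Dosing: 0.1% DMSO in all compound wells; Measured by: CellTiter-Glo luminescence.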
# PTEN del growth: suppresses growth of cells with PTEN deletion | 1.2% of 140,000 active | viability, % at 10 µM | HCT116 PTEN-null viability, CellTiter-Glo, 60 h; hits give low values;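 active means viability at or below a set limit, 4 SD under the median of all tested compounds, cut at about 3.7% in these data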;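 further: PTEN knockout HCT116 line with beta catenin targeted HCT116 as companion control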
# HUVEC inhibit: inhibitors of human endothelial cell proliferation. 1.1% of 86,000 active. viability, % at 10 µM (by protocol). HUVEC proliferation, CellTiter-Glo luminescence, 72 h; hits give low values. AID 648;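 active means viability at or below 30%; inactive means viability above 30%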;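 further: 100% = median luminescence of DMSO-only cell control wells on each plate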
# * marks the source's active call; other numbers are inactive results; . = not tested or not shown. This excerpt belongs to a sample that is enriched for hits.
SMILES,PTK2B oligo ant,bCat KO growth,H69AR inhibit,Fibroblast inh,PTEN del growth,HUVEC inhibit
O=C(COC(=O)[C@H](Cc1ccccc1)NS(=O)(=O)c1ccccc1F)NC1CCCCC1,0.25,79,.,.,93,.
O=C(Nc1ccc(N2CCOCC2)c(Cl)c1)c1c(F)c(F)c(F)c(F)c1F,-0.29,20,32*,87,26,90
CCn1c(O)c(N=NC(=O)CNc2cccc(C)c2)c2ccccc21,.,88,.,.,88,.
CN1/C(=C\C(=O)c2cccs2)Sc2ccccc21,-0.55,66,40*,81,64,71
Cc1ccc(S(=O)(=O)c2c(C)nn(C(C)(C)C)c2OC(=O)c2ccco2)cc1,-0.71,93,54,109,121,14*
Cc1ccc(O)c(-c2cc(-c3cccc(F)c3)n[nH]2)c1,-1.4,40,0.6*,82,47,28*
O=C(c1ccco1)N1CCN(S(=O)(=O)c2ccc(F)cc2)CC1,0.09,101,94,103,105,106
Cc1ccc(-n2c(=O)[nH]cc(C(=O)Nc3ccc4c(c3)OCCO4)c2=O)cc1,-3.1*,106,97,106,99,86
COc1ccc(-c2cc(C(=O)Nc3nc4ccccc4s3)c3ccccc3n2)cc1OC,.,61,.,.,50,.
O=S(=O)(NCc1ccccc1)c1ccc(S(=O)(=O)N2CCCCC2)cc1,0.1,72,82,98,80,91
Brc1ccc(OCc2nc(-c3ccccn3)n[nH]2)cc1,0.4,38,53,75,45,41
CC(=O)c1cnc(N(C)C)s1,-0.26,92,94,101,91,98
Nc1nc2ccccc2n1C(=O)CCc1ccccc1,1.6,71,26*,85,68,85
O=C1/C(=C\c2cccnc2)Sc2ccccc21,.,65,.,.,63,.
COc1cc(/C=C(\C#N)c2nnc(N3CCOCC3)n2-c2ccccc2)ccc1O,.,74,.,.,80,.
Cc1ccc2nc(NNC(=O)c3ccc(S(=O)(=O)N4CCc5ccccc5C4)cc3)sc2c1,.,3.8*,.,.,6,.
O=Cc1cn(CC(=O)N2CCCCC2)c2ccccc12,.,99,.,.,93,.
COc1ccccc1OCc1nnc(SCC(=O)Nc2ccc(C)cc2)n1C,0.4,98,92,111,110,97
CCCc1cc(-c2[nH]ncc2-c2ccc3c(c2)OCCCO3)c(O)cc1OC,.,63,18*,80,62,5.5*
Cc1sc(NC(=O)c2ccco2)c(CN2CCC(C)CC2)c1C,-0.46,62,.,.,72,.
CS(=O)(=O)c1nc(-c2cccs2)cc(C(F)(F)F)n1,.,3.3*,1.5*,14*,1.3*,54
Cc1onc(-c2ccccc2)c1C(=O)N1CC(C)OC(C)C1 (stereo not given),-0.74,96,.,.,97,.
COc1ccc(-c2noc(C)c2-c2ccc3ccccc3n2)c(O)c1,-2.1,67,26*,78,71,71
CC(NC(=O)Cc1ccccc1)c1cc2c(cc1Br)OCCCO2 (stereo not given),.,92,.,.,91,.
Cc1c(Cl)c([N+](=O)[O-])nn1CC(=O)Nc1ccc2c(c1)OCO2,.,89,.,.,97,.
SMILES,PTK2B oligo ant,bCat KO growth,H69AR inhibit,Fibroblast inh,PTEN del growth,HUVEC inhibit
Cc1cc2c3c(c1)C(C)(c1ccccc1)CC(C)(C)N3C(=O)C21C(C#N)=C(N)OC2=C1C(=O)CC(C)(C)C2 (stereo not given),-0.84,35,19*,79,21,69
Cc1cc(C)nc(/N=c2/ssnc2Cl)c1,0.15,41,20*,105,12,113
C/C(O)=C(\C#N)c1nnc2n1CCCCC2,0.6,83,95,97,103,101
Cc1cc(Nc2nc3ccccc3nc2Cl)n(-c2ccc([N+](=O)[O-])cc2)n1,-2.4,20,21*,68,38,67
CCNc1nc(N)c(C(=O)c2ccc(Cl)s2)s1,-0.47,25,28*,83,17,69
Cn1c(=O)c2c(ncn2CC(COCc2ccc(Cl)cc2)OCc2ccc(Cl)cc2)n(C)c1=O (stereo not given),1.3,59,35*,97,50,81
Cc1ccc(NC(=O)c2cc3ccccc3o2)cc1S(=O)(=O)N(C)C,-3.2*,103,.,.,93,.
CNCC(O)Cn1c(C(F)(F)F)nc2ccccc21 (stereo not given),0.91,88,91,106,85,99
CCOc1cccc2cc(C(=O)Nc3nccs3)c(=O)oc12,0.84,95,.,.,92,.
CCCS(=O)(=O)c1c(S(=O)(=O)CCC)c2c3ccccc3ccn2c1C(=O)OC,-2.7,41,27*,84,49,74
O=C(Nc1cccc(S(=O)(=O)N2CCOCC2)c1)c1c2c(nc3ccccc13)CCC2,-0.62,97,.,.,97,.
O=C(Cn1cc(C(F)(F)F)cc(Cl)c1=O)NCCc1ccccc1,0.84,94,.,.,93,.
CCN1CCCC1CN(Cc1cc2ccc(C)cc2[nH]c1=O)C(=S)Nc1cccc(OC)c1 (stereo not given),.,3.5*,.,.,2.5*,.
Cn1c(=O)cc(OCCCC(=O)NCc2ccccn2)c2ccccc21,1.1,75,89,97,83,83
COc1ccc(C)cc1NC(=O)CN(Cc1nnc(-c2ccc(Cl)cc2)o1)C1CCCC1,-1.5,71,2.4*,82,69,102
COc1cccc2sc(N3CCN(c4nc5ccccc5s4)CC3)nc12,0.64,1.8*,3.2*,74,2.4*,26*
CC1(c2ccccc2)CC(C)(C)N2C(=O)C3(C(C#N)=C(N)Oc4cc(O)ccc43)c3cccc1c32 (stereo not given),-1.6,1.4*,80,101,1.5*,13*
Cc1ccc(-c2nc3cccnc3s2)cc1NS(=O)(=O)c1ccc2c(c1)OCCO2,.,73,21*,91,79,70
CCN1c2ccccc2NC2N=C(OC)C(c3ccccc3)C21 (stereo not given),0.14,1.9*,1.4*,7.0*,1.7*,2.1*
CC(=O)Nc1cccc(Oc2cc(C#N)c(C#N)cc2N2CCCCCC2)c1,-2.6,69,32*,90,76,70
CCCCCCC(=O)N1CCC(c2nc3c(nnn3Cc3ccccc3Cl)c(=O)[nH]2)CC1,-1.2,58,34*,96,57,84
CC(C)(C)C1CC=C2C(C#N)=C(N)C(C#N)(C#N)C(c3cccs3)C2C1 (stereo not given),.,.,65,88,.,2.1*
COc1cc(C(C[N+](=O)[O-])c2c(-c3ccccc3)cc3ccccn23)cc(OC)c1OC (stereo not given),-0.15,56,11*,34*,35,64
COc1cc(C=NCC2OCCc3ccccc32)cc(OC)c1 (stereo not given),0.38,88,.,.,101,.
CC1CCCC(C)N1S(=O)(=O)c1ccc(S(=O)(=O)NCc2ccccc2)cc1 (stereo not given),0.11,58,36*,46*,41,90
COc1ccc(N2C(N)=C(C#N)C(c3cccnc3)C3=C2CC(C)(C)CC3=O)cc1 (stereo not given),-1.2,69,18*,80,67,65
